Experimental data as given in ChEMBL document CHEMBL3259704, “Second generation steroidal 4-aminoquinolines are potent, dual-target inhibitors of the botulinum neurotoxin serotype A metalloprotease and P. falciparum malaria” (J Med Chem, 2014).

Assays:
HepG2 = test: Cytotoxicity against human HepG2 cells assessed as cell viability after 48 hrs by MTT assay; assay type: cell-based; conditions: HepG2, 48 h
Plasmodium falciparum [1] = test: Antimalarial activity against CQ, MFQ-susceptible Plasmodium falciparum D6 clone Sierra 1/UNC isolate assessed as inhibition of parasite proliferation by MSF assay; assay type: functional, organism-based
Method in brief: (§1)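 SYBR Green I fluorescence (MSF) microtiter drug-sensitivity assay: malarial DNA content is the measure of in vitro parasite proliferation. Resistance index is the IC90 ratio of the resistant strain to D6.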

[2] = Selectivity index, ratio of IC50 for human HepG2 cells to IC50 for CQ-resistant, MFQ-susceptible Plasmodium falciparum W2 clone Indochina 1 isolate; assay type: toxicity, cell-based; conditions: read-out: Ratio IC50
PBMC = test: Cytotoxicity against human PBMC assessed as inhibition of cell survival after 72 hrs; assay type: cell-based
Method in brief: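 PBMC from heparinized healthy-donor blood (Histopaque) in RPMI-1640 with 10% FCS and PHA stimulation, 200 000 cells/well, with compounds in DMSO, 72 h at 37 °C, 6% CO2.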

[3] = molecular target: Botulinum neurotoxin type A (Clostridium botulinum) (UniProt P0DPI0); test: Inhibition of Clostridium botulinum recombinant BoNT/A light chain using N-terminal acetylated, C-terminal aminated SNAP-25 (187-203) as substrate at 20 uM by reverse-phase HPLC analysis
Sequence of Botulinum neurotoxin type A (Clostridium botulinum) (P0DPI0 2-448 limits assumed): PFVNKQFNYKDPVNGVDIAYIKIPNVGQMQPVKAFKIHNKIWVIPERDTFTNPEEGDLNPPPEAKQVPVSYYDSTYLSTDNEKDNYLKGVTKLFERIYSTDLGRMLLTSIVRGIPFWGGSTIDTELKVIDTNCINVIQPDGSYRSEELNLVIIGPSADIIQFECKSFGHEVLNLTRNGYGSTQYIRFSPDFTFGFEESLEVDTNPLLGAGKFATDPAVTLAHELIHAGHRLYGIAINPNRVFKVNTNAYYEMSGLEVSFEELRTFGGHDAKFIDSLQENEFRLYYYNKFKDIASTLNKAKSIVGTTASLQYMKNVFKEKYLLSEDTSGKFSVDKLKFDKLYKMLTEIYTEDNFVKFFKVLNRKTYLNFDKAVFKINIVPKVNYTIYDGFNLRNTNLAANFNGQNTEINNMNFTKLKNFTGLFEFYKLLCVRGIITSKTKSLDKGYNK
Method in brief: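 Recombinant BoNT/A LC with SNAP-25 187–203 peptide substrate in 40 mM HEPES–0.05% Tween, pH 7.3, with 0.5 mg/mL BSA and 50 μM excess Zn, at 37 °C. Quenched with TFA; reverse-phase HPLC product/substrate peak areas give percent inhibition, run in duplicate.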

Plasmodium falciparum [4] = test: Resistance index, ratio of IC90 for CQ, MFQ-resistant Plasmodium falciparum TM91C235 clone Southeast asian isolate to IC90 for CQ, MFQ-susceptible Plasmodium falciparum D6 clone Sierra 1/UNC isolate; assay type: functional; method in brief: as §1
Plasmodium falciparum [5] = test: Antimalarial activity against CQ, MFQ-resistant Plasmodium falciparum TM91C235 clone Southeast asian isolate assessed as inhibition of parasite proliferation by MSF assay; assay type: functional, organism-based; method in brief: as §1
[6] = Selectivity index, ratio of IC50 for human HepG2 cells to IC50 for CQ, MFQ-resistant Plasmodium falciparum TM91C235 clone Southeast asian isolate; assay type: toxicity, cell-based; conditions: read-out: Ratio IC50
[7] = Selectivity index, ratio of IC50 for human HepG2 cells to IC50 for CQ, MFQ-susceptible Plasmodium falciparum D6 clone Sierra 1/UNC isolate; assay type: toxicity, cell-based; conditions: read-out: Ratio IC50
[8] = molecular target: Botulinum neurotoxin type A (Clostridium botulinum, UniProt P0DPI0); test: Inhibition of Clostridium botulinum recombinant BoNT/A light chain using N-terminal acetylated, C-terminal aminated SNAP-25 (187-203) as substrate by reverse-phase HPLC analysis
Sequence of Botulinum neurotoxin type A (P0DPI0 2-448 limits assumed): as above
Method in brief: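 Same HPLC LC cleavage assay (pH 7.3 HEPES/Tween, BSA, excess Zn, 37 °C). […] Ki comes from velocity versus substrate at several inhibitor levels, globally fit to a competitive model.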

Plasmodium falciparum [9] = test: Antimalarial activity against CQ-resistant, MFQ-susceptible Plasmodium falciparum W2 clone Indochina 1 isolate assessed as inhibition of parasite proliferation by MSF assay; assay type: functional, organism-based; method in brief: as §1
Plasmodium falciparum [10] = test: Resistance index, ratio of IC90 for CQ-resistant, MFQ-susceptible Plasmodium falciparum W2 clone Indochina 1 isolate to IC90 for CQ, MFQ-susceptible Plasmodium falciparum D6 clone Sierra 1/UNC isolate; assay type: functional; method in brief: as §1
Liver microsome = test: Half life in human liver microsomes; assay type: ADME; conditions: microsomes
[11] = (§2) Half life in mouse liver microsomes; assay type: ADME; conditions: liver microsomes
Liver = test: as §2; assay type: ADME; conditions: microsomes

Compound	IC50 (HepG2) [nM]	IC50 (Plasmodium falciparum [1]) [nM]	IC90 (Plasmodium falciparum [1]) [nM]	selectivity ratio [2]	IC50 (PBMC) [nM]	inhibition [3] [%]	Ratio (Plasmodium falciparum [4])	IC50 (Plasmodium falciparum [5]) [nM]	IC90 (Plasmodium falciparum [5]) [nM]	selectivity ratio [6]	selectivity ratio [7]	IC50 [8] [nM]	IC50 (Plasmodium falciparum [9]) [nM]	IC90 (Plasmodium falciparum [9]) [nM]	Ratio (Plasmodium falciparum [10])	t1/2 (Liver microsome) [h]	half-life [11] [h]	t1/2 (Liver) [h]	Ki [8] [nM]
CC(=O)O[C@H]1C[C@H]2[C@@H]([C@H](OC(C)=O)C[C@@H]3C[C@H](N(C)C)CC[C@@]32C)[C@@H]2CC[C@H]([C@H](C)CCCNCCCNc3ccnc4cc(Cl)ccc34)[C@@]12C	13800	101	139	382	7840	92.6	1.19	88.7	165	156	137	1340	36.1	81.1	0.58				
CC(=O)O[C@H]1C[C@H]2[C@@H]([C@H](OC(C)=O)C[C@@H]3C[C@H](O)CC[C@@]32C)[C@@H]2CC[C@H]([C@H](C)CCCNCCCNc3ccnc4cc(Cl)ccc34)[C@@]12C	1070	9.3	16.5	84		69.9	1.84	11.9	30.3	90	115	5180	12.8	18.8	1.14	0.13	1		
CC(=O)O[C@H]1C[C@H]2[C@@H]([C@H](OC(C)=O)C[C@@H]3C[C@H](NS(C)(=O)=O)CC[C@@]32C)[C@@H]2CC[C@H]([C@H](C)CCCN(C)CCCNc3ccnc4cc(Cl)ccc34)[C@@]12C	2830	31.7	55.9	93		55.6	0.51	20.3	28.6	139	89	8210	30.5	54.7	0.98	0.183	1		
CC(=O)O[C@H]1C[C@H]2[C@@H]([C@H](OC(C)=O)C[C@@H]3C[C@H](NS(C)(=O)=O)CC[C@@]32C)[C@@H]2CC[C@H]([C@H](C)CCCNCCCNc3ccnc4cc(Cl)ccc34)[C@@]12C	4460	37.5	74.7	130		72.9	0.75	30.3	56.2	147	119	3250	34.4	96.4	1.29	0.183		0.783	
CC(=O)O[C@H]1C[C@H]2[C@@H]([C@H](OC(C)=O)C[C@@H]3C[C@H](N(C)C)CC[C@@]32C)[C@@H]2CC[C@H]([C@H](C)CCCN(C)CCNc3ccnc4cc(Cl)ccc34)[C@@]12C	9210	2.35	2.63	6820	2520	85.5	1.26	2.9	3.32	3180	3920	2270	1.35	1.35	0.51	0.45	1		
CC(=O)O[C@H]1C[C@H]2[C@@H]([C@H](OC(C)=O)C[C@@H]3C[C@H](N)CC[C@@]32C)[C@@H]2CC[C@H]([C@H](C)CCCNCCCNc3ccnc4cc(Cl)ccc34)[C@@]12C	10400	138	234	54		84.8	1.49	243	347	43	75	1040	195	282	1.21				3450
